Results published in ChEMBL document CHEMBL1145035, “Design of selective peptidomimetic agonists for the human orphan receptor BRS-3” (J Med Chem, 2003).
The source made the active and inactive calls. No cut-off for these calls is given here. Square brackets hold non-standard residues; d marks the D form. Peptide text beside a SMILES is read from it. * marks the point of attachment. NHPhenethyl = c1ccc(CCN*)cc1; Nle = CCCC[C@H](N)C(=O)O; PhAc = O=C(Cc1ccccc1)*; βAla = NCCC(=O)O

How the values were obtained:
[1] = biological target: T1, Gastrin-releasing peptide receptor (Homo sapiens, UniProt P30550); assay: Effective concentration required against gastrin releasing peptide receptor (GRP-R) in CHO cells by using FLIPR assay.; type: functional, cell-based
Outline: (§1)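 Intracellular Ca2+ mobilization was read by FLIPR in CHO cells transfected with the human receptor. NMB was the reference for NMB-R and GRP for GRP-R. EC50 values (±SEM) come from independent concentration–response curves, 4 to 30 per compound depending on the series.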
Target sequence in this assay (P30550 whole entry, looked up): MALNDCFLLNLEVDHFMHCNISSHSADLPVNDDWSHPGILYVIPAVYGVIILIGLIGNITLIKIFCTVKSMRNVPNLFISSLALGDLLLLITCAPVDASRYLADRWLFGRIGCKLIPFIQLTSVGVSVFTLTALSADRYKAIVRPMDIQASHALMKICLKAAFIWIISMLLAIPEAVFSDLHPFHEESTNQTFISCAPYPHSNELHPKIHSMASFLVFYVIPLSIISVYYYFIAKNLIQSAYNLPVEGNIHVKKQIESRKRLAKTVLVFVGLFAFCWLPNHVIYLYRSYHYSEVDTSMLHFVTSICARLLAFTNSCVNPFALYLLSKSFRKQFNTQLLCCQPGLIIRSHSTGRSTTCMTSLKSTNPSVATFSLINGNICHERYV

Neuromedin-B receptor [2] = biological target: T2, Neuromedin-B receptor (Homo sapiens, UniProt P28336); assay: Effective concentration required against nueromedin B receptor (NMB-R) in CHO cells by using FLIPR assay.; type: functional, cell-based; outline: as §1
Target sequence in this assay (P28336 whole entry, looked up): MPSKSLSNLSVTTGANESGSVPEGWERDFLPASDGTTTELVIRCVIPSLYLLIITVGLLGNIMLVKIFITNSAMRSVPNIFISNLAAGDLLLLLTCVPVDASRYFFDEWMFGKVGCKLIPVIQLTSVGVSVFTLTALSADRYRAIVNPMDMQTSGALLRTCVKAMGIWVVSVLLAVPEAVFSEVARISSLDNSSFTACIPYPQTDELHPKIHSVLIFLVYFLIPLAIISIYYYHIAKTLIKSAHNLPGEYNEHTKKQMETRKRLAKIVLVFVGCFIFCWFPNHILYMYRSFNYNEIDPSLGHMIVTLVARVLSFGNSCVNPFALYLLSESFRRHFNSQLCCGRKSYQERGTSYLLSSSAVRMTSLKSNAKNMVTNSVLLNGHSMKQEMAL

[3] = Emax
[4] = biological target: T3, Bombesin receptor subtype-3 (Homo sapiens, UniProt P32247); assay: Effective concentration required against human bombesin receptor 3 (BRS-3) in CHO cells by using FLIPR assay.; type: functional, cell-based
T3 sequence (P32247 whole entry): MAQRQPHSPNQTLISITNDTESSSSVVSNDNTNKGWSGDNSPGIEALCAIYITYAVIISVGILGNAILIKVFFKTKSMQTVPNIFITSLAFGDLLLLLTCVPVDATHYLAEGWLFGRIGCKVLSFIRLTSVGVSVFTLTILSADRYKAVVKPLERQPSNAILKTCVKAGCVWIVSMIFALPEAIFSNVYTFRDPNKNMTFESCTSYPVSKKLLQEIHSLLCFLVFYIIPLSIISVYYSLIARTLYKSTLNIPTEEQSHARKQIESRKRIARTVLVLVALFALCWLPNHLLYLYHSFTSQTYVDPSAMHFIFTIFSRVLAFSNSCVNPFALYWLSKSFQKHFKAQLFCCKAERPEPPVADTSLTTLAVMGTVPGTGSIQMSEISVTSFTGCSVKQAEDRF

Neuromedin-B receptor [5] = biological target: T2, Neuromedin-B receptor; assay: (§2) Effective concentration required against nueromedin B receptor (NMB-R) in CHO cells by using FLIPR assay; type: functional, cell-based; outline: as §1
Target sequence in this assay (P28336 whole entry): as the sequence (P28336 whole entry, looked up) above

[6] = biological target: T1, Gastrin-releasing peptide receptor; assay: Effective concentration required against gastrin releasing peptide receptor (GRP-R) in CHO cells by using FLIPR assay; type: functional, cell-based
Target sequence in this assay (P30550 whole entry): as the sequence (P30550 whole entry, looked up) above

Neuromedin-B receptor [7] = biological target: T2, Neuromedin-B receptor; assay: as §2; type: functional, cell-based; remark: listed apart in the source
Target sequence in this assay (P28336 whole entry): as the sequence (P28336 whole entry, looked up) above

Compound	NA [1]	NA (Neuromedin-B receptor [2])	Emax [3]	EC50 [4] [nM]	EC50 (Neuromedin-B receptor [5]) [nM]	EC50 [6] [nM]	EC50 (Neuromedin-B receptor [7]) [nM]
C[C@H](NC(=O)Cc1cccnc1)C(=O)N[C@@H](Cc1c[nH]c2ccccc12)C(=O)NCCc1ccccc1	inactive	inactive	74				
O=C(CNCc1cccnc1)NC(Cc1c[nH]c2ccccc12)C(=O)NCCc1ccccc1 (centres undefined)	inactive	inactive	82				
C[C@H](NCc1ccccc1)C(=O)N[C@@H](Cc1c[nH]c2ccccc12)C(=O)NCCc1ccccc1	inactive	inactive	86	46			
CSCC[C@H](NC(=O)[C@H](CC(C)C)NC(=O)[C@H](Cc1c[nH]cn1)NC(=O)CNC(=O)[C@@H](NC(=O)[C@H](C)NC(=O)[C@H](Cc1c[nH]c2ccccc12)NC(=O)[C@H](Cc1c[nH]cn1)NC(=O)[C@H](CC(N)=O)NC(=O)CNC(=O)[C@H](CCCN=C(N)N)NC(=O)[C@@H]1CCCN1C(=O)[C@H](Cc1ccc(O)cc1)NC(=O)[C@H](CCSC)NC(=O)[C@H](CCCCN)NC(=O)[C@@H](NC(=O)[C@H](CC(C)C)NC(=O)[C@@H](NC(=O)[C@@H](NC(=O)CNC(=O)CNC(=O)CNC(=O)[C@H](C)NC(=O)[C@@H]1CCCN1C(=O)[C@H](CC(C)C)NC(=O)[C@@H]1CCCN1C(=O)[C@@H](N)C(C)C)[C@@H](C)O)C(C)C)[C@@H](C)O)C(C)C)C(N)=O				6400	3200	34	
C[C@H](NC(=O)Cc1ccc2c(c1)OCO2)C(=O)N[C@@H](Cc1c[nH]c2ccccc12)C(=O)NCCc1ccccc1	inactive	inactive	75	7.8			
O=C(CC1NCCc2ccccc21)NNC(=O)N[C@H](Cc1c[nH]c2ccccc12)C(=O)NCCc1ccccc1 (some centres undefined)	inactive	inactive	91	19			
O=C(NNCc1ccc(Cl)cc1)NC(Cc1c[nH]c2ccccc12)C(=O)NCCc1ccccc1 (centres undefined)	inactive	inactive	83	6			
O=C(N/N=C/c1ccc(-c2cccs2)cc1)NC(Cc1c[nH]c2ccccc12)C(=O)NCCc1ccccc1 (centres undefined)	inactive	inactive	58	7900			
O=C(N/N=C/c1ccc(Cl)cc1)NC(Cc1c[nH]c2ccccc12)C(=O)NCCc1ccccc1 (centres undefined)	inactive	inactive	78	2700			
C[C@H](NCCc1ccccc1)C(=O)N[C@@H](Cc1c[nH]c2ccccc12)C(=O)NCCc1ccccc1	inactive	inactive	82				
O=C(Cc1cccnc1)NNC(=O)NC(Cc1c[nH]c2ccccc12)C(=O)NCCc1ccccc1 (centres undefined)	inactive	inactive	102	1.4			
O=C(CNCc1ccccc1)NC(Cc1c[nH]c2ccccc12)C(=O)NCCc1ccccc1 (centres undefined)	inactive	inactive	87				
NC(=O)CC[C@H](NC(=O)Cc1ccc(Cl)cc1)C(=O)N[C@@H](Cc1c[nH]c2ccccc12)C(=O)NCCc1ccccc1			62	1400	18500	12200	
C[C@H](NC(=O)Cc1ccc(Cl)cc1)C(=O)N[C@@H](Cc1c[nH]c2ccccc12)C(=O)NCCc1ccccc1	inactive	inactive	75	140			
O=C(CN1CCN(Cc2ccccc2)CC1)NC(Cc1c[nH]c2ccccc12)C(=O)NCCc1ccccc1 (centres undefined)	inactive	inactive	90	70			
O=C(CC1NCCc2ccccc21)NNC(=O)NC(Cc1c[nH]c2ccccc12)C(=O)NCCc1ccccc1 (centres undefined)	inactive	inactive	95	9.3			
O=C(CNCc1ccc(Cl)cc1)NC(Cc1c[nH]c2ccccc12)C(=O)NCCc1ccccc1 (centres undefined)	inactive	inactive	81				
NC(=O)CC[C@H](NC(=O)[C@H](N)Cc1ccccc1)C(=O)N[C@@H](Cc1c[nH]c2ccccc12)C(=O)NCCc1ccccc1	inactive	inactive		710			

Compound	NA [1]	NA (Neuromedin-B receptor [2])	Emax [3]	EC50 [4] [nM]	EC50 (Neuromedin-B receptor [5]) [nM]	EC50 [6] [nM]	EC50 (Neuromedin-B receptor [7]) [nM]
NC(=O)CC[C@H](NC(=O)CCc1ccc(Cl)cc1)C(=O)N[C@@H](Cc1c[nH]c2ccccc12)C(=O)NCCc1ccccc1	inactive	inactive	68	230			
O=C(CNCCc1ccccc1)NC(Cc1c[nH]c2ccccc12)C(=O)NCCc1ccccc1 (centres undefined)	inactive	inactive	92				
O=C(CN1CCC(Cc2ccccc2)CC1)NC(Cc1c[nH]c2ccccc12)C(=O)NCCc1ccccc1 (centres undefined)	inactive	inactive	84	30			
O=C(NNCc1ccco1)NC(Cc1c[nH]c2ccccc12)C(=O)NCCc1ccccc1 (centres undefined)	inactive	inactive	96	24			
O=C(N/N=C/c1ccco1)NC(Cc1c[nH]c2ccccc12)C(=O)NCCc1ccccc1 (centres undefined)	inactive	inactive	94	1.5			
C[C@H](NC(=O)CC1NCCc2ccccc21)C(=O)N[C@@H](Cc1c[nH]c2ccccc12)C(=O)NCCc1ccccc1 (some centres undefined)	inactive	inactive	69	310			
O=C(Cc1ccc(Cl)cc1)NNC(=O)NC(Cc1c[nH]c2ccccc12)C(=O)NCCc1ccccc1 (centres undefined)	inactive	inactive	89				
C[C@H](NCc1ccc(Cl)cc1)C(=O)N[C@@H](Cc1c[nH]c2ccccc12)C(=O)NCCc1ccccc1	inactive	inactive	83	4			
C[C@H](NC(=O)CCc1ccc(Cl)cc1)C(=O)N[C@@H](Cc1c[nH]c2ccccc12)C(=O)NCCc1ccccc1	inactive	inactive	30	6400			
O=C(Cc1cc2ccccc2[nH]1)NNC(=O)NC(Cc1c[nH]c2ccccc12)C(=O)NCCc1ccccc1 (centres undefined)	inactive	inactive	84				
C[C@H](NC(=O)Cc1cc2ccccc2[nH]1)C(=O)N[C@@H](Cc1c[nH]c2ccccc12)C(=O)NCCc1ccccc1	inactive	inactive	69	79			
O=C(NNCc1ccccc1)NC(Cc1c[nH]c2ccccc12)C(=O)NCCc1ccccc1 (centres undefined)	inactive	inactive	81	15			
O=C(Cc1ccccc1)NNC(=O)NC(Cc1c[nH]c2ccccc12)C(=O)NCCc1ccccc1 (centres undefined)	inactive	inactive	86				
NC(=O)CC[C@H](NC(=O)Cc1cc2ccccc2[nH]1)C(=O)N[C@@H](Cc1c[nH]c2ccccc12)C(=O)NCCc1ccccc1	inactive	inactive	82				
CSCC[C@H](NC(=O)[C@H](Cc1ccccc1)NC(=O)[C@H](Cc1cnc[nH]1)NC(=O)CNC(=O)[C@@H](NC(=O)[C@H](C)NC(=O)[C@H](Cc1c[nH]c2ccccc12)NC(=O)[C@H](CC(C)C)NC(=O)[C@H](CC(N)=O)NC(=O)CN)[C@@H](C)O)C(N)=O				4500	120	41	
CCCC[C@H](NC(=O)[C@H](Cc1ccccc1)NC(=O)[C@H](Cc1cnc[nH]1)NC(=O)CCNC(=O)[C@@H](NC(=O)[C@H](C)NC(=O)[C@H](Cc1c[nH]c2ccccc12)NC(=O)[C@H](CCC(N)=O)NC(=O)[C@H](N)Cc1ccc(O)cc1)C(C)C)C(N)=O (H-[dY]QWAV[βAla]HF[Nle]-NH2)				151			310
C[C@H](NC(=O)Cc1ccccc1)C(=O)N[C@@H](Cc1c[nH]c2ccccc12)C(=O)NCCc1ccccc1 (PhAc-Ala-Trp-NHPhenethyl)	inactive	inactive	71	2.1			
NC(=O)CC[C@H](NC(=O)Cc1ccccc1)C(=O)N[C@@H](Cc1c[nH]c2ccccc12)C(=O)NCCc1ccccc1 (PhAc-Gln-Trp-NHPhenethyl)			38	1200	15000	19100	
